The test system of data set [1] is Cynomolgus monkey. Put plainly: In vivo inhibition of CYP11B1 in cynomolgus monkey assessed as reduction in ACTH-induced cortisol at 0.01 to 1 mg/kg, po preincubated for 1 hr followed by ACTH challenge and measured after 60 mins by LC/MS-MS analysis. The format is ADME, organism-based, Macaca fascicularis. The essentials: (§1)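 Cynomolgus monkeys preselected as Synacthen responders (at least 2-fold rise in aldosterone, cortisol and corticosterone). Two animals per group. Oral vehicle or compound at 0.01–10 mg/kg in hydroxyethylcellulose/polysorbate 80/paraben suspension (2 mL/kg) at T=0, then 14.5 µg/kg Synacthen i.m. at 1 hr. EDTA blood drawn from -5 min to 24 h. Plasma steroids measured by LC/MS-MS; data shown 60 min after challenge.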

Data set [2] is described as follows: Intrinsic clearance in rat liver microsomes preincubated for 10 mins followed by NADPH regenerating system addition and measured up to 30 mins by LC/MS-MS analysis. Format: ADME, Microsome. The essentials:
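Liver microsomes at 0.5 mg protein/mL in 100 mM potassium phosphate, pH 7.4. Compound preincubated 10 min at 37 °C. Intrinsic clearance scaled using the well-stirred liver model.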
(Microsomes from liver hold many membrane-bound enzymes, among them those of drug oxidation.)

The target in data set [3] is T1, Cytochrome P450 11B2, mitochondrial (Homo sapiens, UniProt P19099).
T1 sequence (P19099 whole entry): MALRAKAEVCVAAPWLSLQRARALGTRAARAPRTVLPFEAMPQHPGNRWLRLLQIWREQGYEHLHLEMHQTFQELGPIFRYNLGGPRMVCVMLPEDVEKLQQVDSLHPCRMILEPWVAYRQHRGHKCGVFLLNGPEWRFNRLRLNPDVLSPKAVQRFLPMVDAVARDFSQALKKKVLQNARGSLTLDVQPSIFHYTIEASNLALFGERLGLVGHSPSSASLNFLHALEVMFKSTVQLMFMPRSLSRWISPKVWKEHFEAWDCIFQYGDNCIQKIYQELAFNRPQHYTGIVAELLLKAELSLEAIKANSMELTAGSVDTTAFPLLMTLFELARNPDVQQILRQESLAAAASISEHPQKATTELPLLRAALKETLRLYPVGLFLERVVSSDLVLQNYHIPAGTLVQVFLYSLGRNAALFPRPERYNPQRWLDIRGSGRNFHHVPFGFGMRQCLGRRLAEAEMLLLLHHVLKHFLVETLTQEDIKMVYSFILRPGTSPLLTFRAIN
Kind of data set: Inhibition of human CYP11B2 expressed in human renal leiomyoblastoma cells harboring FDXR/FDX using 1-deoxycorticosterone as substrate by HTRF assay. Format: cell-based. The essentials: (§2)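 Cells with endogenous FDXR/FDX and no detectable CYP11B activity, stably transfected (CMV promoter, neomycin selection, G-418 400 µg/mL) with CYP11B1 or CYP11B2 of the named species. Assayed in DMEM/F12 with 2.5% charcoal-treated FCS. Substrate 1 µM 11-deoxycorticosterone (B2) or 11-deoxycortisol (B1), 16 hr. Aldosterone or cortisol in supernatant measured by HTRF. IC50 from 4-parameter MMF fit; selectivity factor is the B1/B2 IC50 ratio.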

Data set [4] has as its system Cynomolgus monkey. Kind of data set: In vivo inhibition of CYP11B2 in cynomolgus monkey assessed as reduction in ACTH-induced aldosterone at 0.01 to 10 mg/kg, po preincubated for 1 hr followed by ACTH challenge and measured after 60 mins by LC/MS-MS analysis. The format is functional, organism-based. The settings on record: Macaca fascicularis. The essentials: as §1

Data set [5] has as its target T1, Cytochrome P450 11B2, mitochondrial. Put plainly: Inhibition of CYP11B2 in H295R cell assessed as reduction in aldosterone by LC/MS-MS method.
A short description of data set [6]: Free plasma concentration in cynomolgus monkey at 0.01 mg/kg. The settings on record: in vivo. Format: ADME, organism-based, Macaca fascicularis. In a few lines:
(§3)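 Cynomolgus monkeys, 2 per group, given single oral doses of 0.01, 0.1, 1 or 10 mg/kg as a suspension in hydroxyethylcellulose/polysorbate 80/parabens vehicle, 2 mL/kg. Synacthen 14.5 µg/kg given i.m. at 1 hr. Plasma compound levels by LC/MS-MS. Average free exposure calculated from AUC0-7hr and corrected for plasma protein binding.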

A short description of data set [7]: Protein binding in rat plasma assessed as unbound fraction at 1 uM by micro-equilibrium dialysis based LC-MS/MS analysis. The format is ADME, cell-free. In a few lines: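 Equilibrium dialysis of pooled rat or cynomolgus plasma against Soerensen buffer pH 7.4, 12–14 kDa cut-off membrane. Compounds tested in cassettes of 2–5 at 1 μM initial total concentration, with diazepam as control. Dialysis 5 hr at 37 °C under 5% CO₂. Unbound percentage by LC/MS-MS.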

In data set [8] the test system is Cynomolgus monkey. Put plainly: In vivo inhibition of CYP11B1 in cynomolgus monkey assessed as reduction in ACTH-induced 11-deoxycortisol at 0.01 to 10 mg/kg, po preincubated for 1 hr followed by ACTH challenge and measured after 60 mins by LC/MS-MS analysis. The format is ADME, organism-based, Macaca fascicularis. The essentials: as §1
A short description of data set [9]: Free plasma concentration in cynomolgus monkey at 10 mg/kg. The settings on record: in vivo. The format is ADME, organism-based, Macaca fascicularis. The essentials: as §3
The nature of data set [10]: Selectivity ratio of IC50 for cynomolgus monkey CYP11B1 expressed in human G401 cells to IC50 for cynomolgus monkey CYP11B2 expressed in human G401 cells. Format: cell-based. The essentials: as §2
Data set [11] can be described thus: Free plasma concentration in cynomolgus monkey at 0.1 mg/kg. Format: ADME, organism-based, Macaca fascicularis. The settings on record: in vivo. In a few lines:
as §3

Data set [12] can be described thus: Oral bioavailability in cynomolgus monkey. The format is ADME, organism-based, Macaca fascicularis. The settings on record: in vivo.
In data set [13] the test system is Cynomolgus monkey. Kind of data set: In vivo inhibition of CYP11B2 in cynomolgus monkey assessed as reduction in ACTH-induced 11-deoxycorticosterone at 0.01 to 10 mg/kg, po preincubated for 1 hr followed by ACTH challenge and measured after 60 mins by LC/MS-MS analysis. The settings on record: Macaca fascicularis. Format: functional, organism-based. The essentials: as §1

Data set [14] can be described thus: AUC (0 to infinity) in Wister-Han rat at 3 mg/kg, po administered as single dose by LC/MS-MS analysis. The format is ADME, organism-based. Details: dose 3 mg/kg, route oral, time infinity. The settings on record: Wistar-Han, in vivo. In a few lines:
(§4)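 Male Wistar-Han rats, single dose. IV 1 mg/kg, compound at 0.5 mg/mL in NMP:saline 30/70 (v/v). Oral 3 mg/kg, 0.25 mg/mL in 2% Klucel with 0.1% Polysorbate 80. Three rats per time point. Heparinized blood taken at eight (iv) or seven (po) time points, plasma stored at -20 °C. Plasma levels by LC/MS-MS. Non-compartmental analysis.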

A short description of data set [15]: Oral bioavailability in Wister-Han rat at 3 mg/kg administered as single dose by LC/MS-MS analysis. Format: ADME, organism-based. The settings on record: Wistar-Han, in vivo. In a few lines:
as §4

A short description of data set [16]: Permeability of the compound measured at 18 hrs by PAMPA. Format: ADME. The settings on record: read-out: permeability. In a few lines: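 PAMPA sandwich format. Donor: compound diluted to 150 μM (DMSO <2%) in 0.05 M MOPSO pH 6.5 with 0.5% glycocholic acid. Acceptor: 0.05 M MOPSO pH 6.5. Membrane of 10% egg lecithin with 0.5% cholesterol in dodecane. Donor measured at start; acceptor and donor measured at ~18 hr.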
In general terms: PAMPA measures passive passage across an artificial lipid membrane.

Data set [17] can be described thus: Selectivity ratio of IC50 for human CYP11B1 expressed in human renal leiomyoblastoma cells harboring FDXR/FDX to IC50 for human CYP11B2 expressed in human renal leiomyoblastoma cells harboring FDXR/FDX. The format is cell-based. In a few lines: as §2
Data set [18] relates to Cynomolgus monkey. Put plainly: In vivo inhibition of CYP11B2 in cynomolgus monkey assessed as reduction in ACTH-induced corticosterone at 0.01 to 10 mg/kg, po preincubated for 1 hr followed by ACTH challenge and measured after 60 mins by LC/MS-MS analysis. Format: functional, organism-based. The settings on record: Macaca fascicularis. In a few lines: as §1
A short description of data set [19]: Intrinsic clearance in cynomolgus monkey hepatocytes. The format is ADME, cell-based, Macaca fascicularis, Hepatocyte. The settings on record: read-out: CLH.

The source made the active and inactive calls.

Broadly, the IC50 is the concentration that inhibits the measured activity by half. The fraction unbound is free concentration divided by total concentration. By bioavailability is commonly meant dose-corrected exposure relative to a reference, in per cent. One may read the AUC(0-inf) as the area under the concentration-time curve extrapolated to infinity. Consider `CCS(=O)(=O)N1CC(Oc2cncc(N3C(=O)c4ccc(Cl)cc4C3(C)C)c2)C1`, for which the Activity entry in data set [1] and in [8] was “Non-Toxic” throughout. Moreover, the predicted hepatic clearance (CLH) in data set [2] was 0.3 L/h/kg. Also, the IC50 was 4 nM in [3] and < 1 nM in data set [5]. The inhibition result in data set [4] is “Active”. Further, the “Cp(f)” value in data set [6] turned out to be 0.075 ng/mL; in [9], 86.46 ng/mL; in data set [11], 0.825 ng/mL. Further, the fraction unbound at 1 µM in data set [7] amounted to 0.052. Further, the Ratio IC50 in data set [10] was 664; in [17], 162. For the same compound, the results for the bioavailability in data set [12] and in data set [15] were 19% and 45%, respectively. Moreover, the inhibition result in [13] and in data set [18] was “inactive” throughout. The same compound registered an AUC(0-inf) in [14] of 6.37 µg·h/mL. For the same compound, in [16], the Papp at 18 h was found to be 41.7 nm/s. In addition, the CLint scaled in data set [19] was determined as 0.432 L/h/kg.

Source of the values: ChEMBL document CHEMBL4616681, “Discovery of 3-Pyridyl Isoindolin-1-one Derivatives as Potent, Selective, and Orally Active Aldosterone Synthase (CYP11B2) Inhibitors” (J Med Chem, 2020).
